{"source": "paper PMC8052301", "about": "(Biochemical and biophysical research communications, 2021)", "key": {"[1]": {"system": "IP3R1", "settings": "ref [3]; cited from earlier work"}, "[2]": {"target": "T1, HS-Bok (Mus musculus, UniProt O35425)", "T1 sequence (O35425 1-213)": "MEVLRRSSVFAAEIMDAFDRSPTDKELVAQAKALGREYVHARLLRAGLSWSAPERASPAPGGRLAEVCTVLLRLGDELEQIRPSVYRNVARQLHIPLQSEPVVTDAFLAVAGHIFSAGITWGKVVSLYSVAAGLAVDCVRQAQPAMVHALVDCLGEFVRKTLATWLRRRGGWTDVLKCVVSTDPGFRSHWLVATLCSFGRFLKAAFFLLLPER", "test": "Fluorescence polarization", "type": "binding", "settings": "FP, PBS pH 7.4 / 0.1% BSA"}, "[3]": {"target": "FITC-IP3R1^1898-1940 (mouse) (UniProt P11881)", "test": "fluorescence polarisation"}, "[4]": {"target": "FITC-IP3R1^1904-1940 (mouse) (UniProt P11881)", "test": "fluorescence polarisation"}, "[5]": {"target": "FITC-IP3R1^1898-1929 (mouse) (UniProt P11881)", "test": "fluorescence polarisation"}, "[6]": {"system": "3F-Bok^WT", "test": "Anti-HA IP of IP3R1-HA constructs and co-IP of 3F-Bok^WT from HEK-3KO cells", "type": "cell-based, mouse", "settings": "IP3R1-HA and 3F-Bok co-transfected, immunoblot", "method_in_brief": "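Cotransfection uses full-length C-terminally HA-tagged mouse IP3R1 and N-terminally 3xFlag-tagged mouse Bok, with 1-2 μg cDNA and PEI, in HEK-3KO cells seeded at 6-8x10^5/well and transfected ~24 h later. Rabbit anti-HA precipitates from lysates. Blots of precipitates and inputs are probed with mouse anti-HA and anti-Bok, with p97 as input loading control. Detection is by ECL after SDS-PAGE and nitrocellulose transfer.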"}, "[7]": {"system": "HEK-3KO cells", "test": "Cellular fractionation into cytosol and crude membrane, immunoblot", "type": "cell-based", "settings": "for localization on co-expression of IP3R1-HA^WT and 3F-Bok^WT: IP3R1-HA^WT and 3F-Bok^WT co-expressed; for localization, expressed alone: cytosol / membrane fractions", "method_in_brief": "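HEK-3KO cells are PEI-transfected (1-2 μg cDNA) with tagged mouse constructs, harvested in ice-cold homogenization buffer and sonicated. They are then spun at 20,000xg for 60 min at 4°C. The supernatant gives the cytosol fraction, and the pellet, resuspended in buffer, gives crude membranes. Fractions go through SDS-PAGE and ECL immunoblot, with transaldolase as the cytosol marker and Hrd1 as the membrane marker.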"}, "[8]": {"system": "3F-Bok^ΔTM", "test": "Anti-HA IP and co-IP of TM domain-lacking constructs from HEK-3KO cells", "type": "cell-based, mouse", "settings": "immunoblot", "method_in_brief": "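HEK-3KO cells (6-8x10^5/well) are transfected ~24 h after seeding with 1-2 μg cDNA using PEI. Constructs are mouse IP3R1 with a C-terminal HA tag, truncated to aa 1-2264, and mouse Bok with an N-terminal 3xFlag tag, truncated to aa 1-187. Lysates are immunoprecipitated with rabbit anti-HA. Samples are heated (37°C 30 min or boiled 5 min), run on SDS-PAGE, blotted to nitrocellulose and detected by ECL. p97 is the input loading control.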"}, "[9]": {"system": "HS-HA", "test": "FP of FITC-conjugated peptide with negative control HS-HA", "type": "binding", "settings": "PBS pH 7.4 / 0.1% BSA, FITC-IP3R1^1898-1940"}, "[10]": {"system": "HS-IP3R1", "type": "binding, mouse", "settings": "PBS / 0.1% BSA, 16h at 4°C, anti-IP3R1^1884-1903 IP, immunoblot", "method_in_brief": "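His-SUMO-tagged mouse Bok and IP3R1 fragments, plus an HA-tag control, are expressed in E. coli BL21-CodonPlus(DE3)-RIPL. Cells are grown at 37°C to OD600 ~0.6, then induced with 1 mM IPTG for ~18 h at 16°C. Protein is purified on Ni-NTA in pH 7.4 phosphate buffer and eluted with 400 mM imidazole. Mixtures are immunoprecipitated with rabbit anti-IP3R1 (aa 1884-1903) and probed by immunoblot.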"}}, "note": "Ends that are not written are not given here. * marks the point of attachment. FITC = O=C1OC2(c3ccc(O)cc3Oc3cc(O)ccc32)c2ccc(NC(=S)*)cc21; Ahx = NCCCCCC(=O)O", "data": [{"molecule": "Bcl-2: Bcl-2 family protein reported to interact with IP3Rs", "values": [{"measurement": "strength of interaction with IP3R1 relative to Bok", "setting": "[1]", "result": "much less strongly than Bok"}]}, {"molecule": "Bcl-xL: Bcl-2 family protein reported to interact with IP3Rs", "values": [{"measurement": "strength of interaction with IP3R1 relative to Bok", "setting": "[1]", "result": "much less strongly than Bok"}]}, {"molecule": "FITC-IP3R1^1907-1921: shorter peptide which encompasses just the ANCHOR2 \"peak\" shown in Figure 1C (ITEEVRDQLLEASAA; also: FITC-conjugated, position not given here)", "values": [{"measurement": "binding to HS-Bok (in words)", "setting": "[2]", "result": "does not bind to HS-Bok at all"}]}, {"molecule": "HS-Bok (from UniProt O35425 1-213) (natural protein)", "values": [{"measurement": "Kd", "setting": "[3]", "result": 64, "unit": "nM"}, {"measurement": "Kd", "setting": "[4]", "result": 398, "unit": "nM"}, {"measurement": "Kd", "setting": "[5]", "result": 265, "unit": "nM"}]}, {"molecule": "IP3R1-HA^WT: mouse IP3R1 tagged at the C-terminus with an HA epitope", "values": [{"measurement": "co-IP of 3F-Bok^WT", "setting": "[6]", "result": "allowed for efficient co-IP of 3F-Bok^WT"}, {"measurement": "localization on co-expression of IP3R1-HA^WT and 3F-Bok^WT", "setting": "[7]", "result": "the same localization is maintained"}, {"measurement": "localization, expressed alone", "setting": "[7]", "result": "localize completely to membranes"}]}, {"molecule": "IP3R1-HA^Δ1909-1941: IP3R1-HA construct with the largest deletion", "values": [{"measurement": "co-IP of 3F-Bok^WT", "setting": "[6]", "result": "did not co-IP 3F-Bok^WT"}]}, {"molecule": "IP3R1-HA^Δ1916-1917: IP3R1-HA deletion mutant, Bok binding-deficient", "values": [{"measurement": "co-IP of 3F-Bok^WT", "setting": "[6]", "result": "failed to co-IP 3F-Bok^WT"}]}, {"molecule": "IP3R1-HA^Δ1917: IP3R1-HA deletion mutant", "values": [{"measurement": "co-IP of 3F-Bok^WT", "setting": "[6]", "result": "failed to co-IP 3F-Bok^WT"}]}, {"molecule": "IP3R1-HA^Δ1920-1921: IP3R1-HA deletion mutant", "values": [{"measurement": "co-IP of 3F-Bok^WT", "setting": "[6]", "result": "failed to co-IP 3F-Bok^WT"}]}, {"molecule": "IP3R1-HA^ΔTM, Δ1916-1917: lacks TM domains and the ability to bind Bok", "values": [{"measurement": "localization upon co-transfection of 3F-Bok^WT", "setting": "[7]", "result": "an effect not seen"}]}, {"molecule": "IP3R1-HA^ΔTM: contains amino acids 1-2264 of IP3R1", "values": [{"measurement": "co-IP of cytosolic 3F-Bok^ΔTM and IP3R1-HA^ΔTM", "setting": "[8]", "result": "strongly co-IP"}, {"measurement": "localization upon co-transfection of 3F-Bok^WT", "setting": "[7]", "result": "becomes more membrane-associated"}, {"measurement": "localization, expressed alone", "setting": "[7]", "result": "predominantly cytosolic"}]}, {"molecule": "{FITC-Ahx}-KKAKEPTTQITEEVRDQLLEASAATRKAFTTFRREADPDDHYQ (N-terminus assumed) [FITC-IP3R1^1898-1940]", "values": [{"measurement": "binding to HS-HA (in words)", "setting": "[9]", "result": "but not negative control HS-HA"}, {"measurement": "binding to HS-Bok (in words)", "setting": "[2]", "result": "bound with high affinity"}]}, {"molecule": "3F-Bok^ΔTM: contains amino acids 1-187 of Bok (protein, left off: 3xFlag, N-terminal, kept) MEVLRRSSVFAAEIMDAFDRSPTDKELVAQAKALGREYVHARLLRAGLSWSAPERASPAPGGRLAEVCTVLLRLGDELEQIRPSVYRNVARQLHIPLQSEPVVTDAFLAVAGHIFSAGITWGKVVSLYSVAAGLAVDCVRQAQPAMVHALVDCLGEFVRKTLATWLRRRGGWTDVLKCVVSTDPGFR", "values": [{"measurement": "localization, expressed alone", "setting": "[7]", "result": "predominantly cytosolic"}]}, {"molecule": "HS-Bok: bacterially expressed, His-sumo (HS) tagged mouse Bok (protein, UniProt O35425 1-213, looked up, His-SUMO tag) Bcl-2-related ovarian killer …: MEVLRRSSVFAAEIMDAFDRSPTDKELVAQAKALGREYVHARLLRAGLSWSAPERASPAPGGRLAEVCTVLLRLGDELEQIRPSVYRNVARQLHIPLQSEPVVTDAFLAVAGHIFSAGITWGKVVSLYSVAAGLAVDCVRQAQPAMVHALVDCLGEFVRKTLATWLRRRGGWTDVLKCVVSTDPGFRSHWLVATLCSFGRFLKAAFFLLLPER", "values": [{"measurement": "co-IP with HS-IP3R1", "setting": "[10]", "result": "strong co-IP"}]}, {"molecule": "3F-Bok^WT: Bok from mouse tagged at the N-terminus with a 3xFlag epitope (protein, left off: 3xFlag, N-terminal, kept) MEVLRRSSVFAAEIMDAFDRSPTDKELVAQAKALGREYVHARLLRAGLSWSAPERASPAPGGRLAEVCTVLLRLGDELEQIRPSVYRNVARQLHIPLQSEPVVTDAFLAVAGHIFSAGITWGKVVSLYSVAAGLAVDCVRQAQPAMVHALVDCLGEFVRKTLATWLRRRGGWTDVLKCVVSTDPGFRSHWLVATLCSFGRFLKAAFFLLLPER", "values": [{"measurement": "localization on co-expression of IP3R1-HA^WT and 3F-Bok^WT", "setting": "[7]", "result": "the same localization is maintained, with an increase in Bok expression level"}, {"measurement": "localization, expressed alone", "setting": "[7]", "result": "localize completely to membranes"}]}]}
